In article PMC7983888 (Clinical Pharmacology in Drug Development, 2020):
“And” between values parts separate entries of the source, which are not always exact repeats. Equal entries are not always repeated. “Also recorded” adds a separate entry of the source.

Experiments:
[1] = test system: cardiac repolarization (QTc interval) in healthy volunteers; assay: Exposure-response; format: in vivo, human
[2] = test system: human ether‐à‐go‐go‐related gene (hERG) potassium channels; settings: human embryonic kidney 293 cells; cited from earlier work
[3] = test system: healthy volunteers; assay: Safety and tolerability; format: in vivo, human
[4] = test system: cardiac repolarization (QTc interval) in healthy volunteers; assay: Thorough QT study: ANCOVA of QTcF versus time-matched placebo; format: in vivo, human; settings: for QTcF Difference (Glasdegib‐Placebo) (90%CI) / QTcF LS Mean: N = 35
[5] = Plasma glasdegib pharmacokinetics after single oral doses; format: in vivo, human; settings: for AUCextrap / CL/F: fasted, n=35, arithmetic mean ± SD; for Cmax / half-life: human, plasma, po
How it was run: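 Healthy volunteers in a randomized, double-blind, 4-period crossover received single oral doses after an overnight fast (≥10 hours), with washout ≥6 days. Plasma was assayed by validated HPLC-MS/MS: calibration 3–3000 ng/mL with 1/concentration² weighting, LLOQ 3 ng/mL, samples stored at −70°C. Cmax, Tmax, AUClast, AUCinf, CL/F, apparent volume and terminal half-life were derived by noncompartmental analysis.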

[6] = patient population, cited from earlier work
[7] = test system: patients with advanced hematologic malignancies; settings: cited from earlier work
[8] = glasdegib 150 mg single dose, 0.5 h postdose
[9] = glasdegib 150 mg single dose, 1 h postdose
[10] = glasdegib 150 mg single dose, 1.5 h postdose
[11] = glasdegib 150 mg single dose, 2 h postdose
[12] = glasdegib 150 mg single dose, 3 h postdose
[13] = glasdegib 150 mg single dose, 4 h postdose
[14] = glasdegib 150 mg single dose, 6 h postdose
[15] = glasdegib 150 mg single dose, 24 h postdose
[16] = glasdegib 300 mg single dose, 0.5 h postdose
[17] = glasdegib 300 mg single dose, 1 h postdose
[18] = glasdegib 300 mg single dose, 1.5 h postdose
[19] = glasdegib 300 mg single dose, 2 h postdose
[20] = glasdegib 300 mg single dose, 3 h postdose
[21] = glasdegib 300 mg single dose, 4 h postdose
[22] = glasdegib 300 mg single dose, 6 h postdose
[23] = glasdegib 300 mg single dose, 24 h postdose
[24] = glasdegib 150 mg single oral dose
[25] = glasdegib 300 mg single oral dose
[26] = moxifloxacin 400 mg single dose

SMILES: CN1CC[C@@H](NC(=O)Nc2ccc(C#N)cc2)C[C@@H]1c1nc2ccccc2[nH]1 [Glasdegib]
- PK/PD hysteresis (lag between plasma concentration and effect on QTc) ([1]; 150 and 300 mg single doses): No PK/PD hysteresis
- mean slope estimate describing the ∆QTcF‐concentration relationship ([1]; LME model): 0.005 ms/ng/mL
- effect on heart rate (change in RR interval, ∆RR versus concentration) ([1]; LME model of ∆RR versus glasdegib concentration): not to have a meaningful effect on heart rate; also recorded: relationship of negligible magnitude
- Slope Estimate From Final Model, ∆QTcF per ng/mL (95%CI) ([1]; QTcF, LME model): 0.005 (0.004‐0.006) Milliseconds per ng/mL
- Slope Estimate From Final Model, ∆QTcS per ng/mL (95%CI) ([1]; QTcS (study population-specific correction), LME model): 0.004 (0.003‐0.005) Milliseconds per ng/mL
- Model‐Derived ∆∆QTcS (90%CI) ([1]; Supratherapeutic Steady‐State Cmax (2445 ng/mL)): 11.89 (10.14‐13.64) Milliseconds
- Model‐Derived ∆∆QTcF (90%CI) ([1]; Supratherapeutic Steady‐State Cmax (2445 ng/mL), 200 mg once daily): 13.72 (11.95‐15.49) Milliseconds
- Model‐Derived ∆∆QTcS (90%CI) ([1]; Therapeutic Steady‐State Cmax (1137 ng/mL)): 6.55 (5.68‐7.43) Milliseconds
- Model‐Derived ∆∆QTcF (90%CI) ([1]; Therapeutic Steady‐State Cmax (1137 ng/mL), 100 mg once daily): 7.34 (6.46‐8.22) Milliseconds
- Model‐Derived ∆∆QTcF (90%CI) ([1]; Therapeutic Steady‐State Cmax (1137 ng/mL), 100 mg once daily, listed as glasdegib): 7.3 Milliseconds and 7.34 Milliseconds
- upper bound of the 90%CI of mean predicted ΔΔQTcF ([1]; mean therapeutic glasdegib Cmax): < 10 milliseconds
- upper bound of the 90%CI of mean predicted ΔΔQTcF ([1]; supratherapeutic glasdegib Cmax (twice the therapeutic dose)): < 20 milliseconds
- hERG potassium channel inhibition (in words) [2]: inhibit the human ether‐à‐go‐go‐related gene (hERG) potassium channels in a concentration‐dependent manner
- treatment‐emergent AEs (TEAEs), number ([3]; glasdegib 150 mg single dose): 25
- treatment‐related AEs (TRAEs), number ([3]; glasdegib 150 mg single dose): 20
- treatment‐emergent AEs (TEAEs), number ([3]; glasdegib 300 mg single dose): 26
- treatment‐related AEs (TRAEs), number ([3]; glasdegib 300 mg single dose): 20
- tolerability (in words) ([3]; single oral doses of 150 and 300 mg, healthy adult subjects): well tolerated
- highest 90%CI upper bound for the largest and placebo‐ and baseline‐adjusted QTcF change ([4]; glasdegib 150 mg (therapeutic plasma exposure), 4 hours postdose): 10.22 milliseconds
- upper bound of the 2‐sided 90%CIs for all time‐matched least‐squares mean differences in QTcF between glasdegib and placebo ([4]; glasdegib 150 mg and 300 mg single doses): < 20 milliseconds
- QTcF Difference (Glasdegib‐Placebo) (90%CI) [4, 8]: −0.09 (−2.28 to 2.09) Milliseconds
- QTcF LS Mean [4, 8]: 406.43 Milliseconds
- QTcF Difference (Glasdegib‐Placebo) (90%CI) [4, 9]: 2.07 (−0.11 to 4.25) Milliseconds
- QTcF LS Mean [4, 9]: 407.86 Milliseconds
- QTcF Difference (Glasdegib‐Placebo) (90%CI) [4, 10]: 5.17 (2.99‐7.35) Milliseconds
- QTcF LS Mean [4, 10]: 410.08 Milliseconds
- QTcF Difference (Glasdegib‐Placebo) (90%CI) [4, 11]: 5.98 (3.80‐8.16) Milliseconds
- QTcF LS Mean [4, 11]: 410.58 Milliseconds
- QTcF Difference (Glasdegib‐Placebo) (90%CI) [4, 12]: 7.76 (5.58‐9.95) Milliseconds
- QTcF LS Mean [4, 12]: 412.06 Milliseconds
- QTcF Difference (Glasdegib‐Placebo) (90%CI) [4, 13]: 8.03 (5.85‐10.22) Milliseconds
- QTcF LS Mean [4, 13]: 413.23 Milliseconds
- QTcF Difference (Glasdegib‐Placebo) (90%CI) [4, 14]: 5.11 (2.93‐7.29) Milliseconds
- QTcF LS Mean [4, 14]: 407.38 Milliseconds
- QTcF Difference (Glasdegib‐Placebo) (90%CI) [4, 15]: 5.92 (3.74‐8.10) Milliseconds
- QTcF LS Mean [4, 15]: 410.98 Milliseconds
- highest 90%CI upper bound for the largest, placebo‐ and baseline‐adjusted QTcF change ([4]; glasdegib 300 mg (supratherapeutic plasma exposure), 3 hours postdose): 15.61 milliseconds
- QTcF Difference (Glasdegib‐Placebo) (90%CI) [4, 16]: 0.65 (−1.53 to 2.83) Milliseconds
- QTcF LS Mean [4, 16]: 407.18 Milliseconds
- QTcF Difference (Glasdegib‐Placebo) (90%CI) [4, 17]: 5.14 (2.96‐7.32) Milliseconds
- QTcF LS Mean [4, 17]: 410.92 Milliseconds
- QTcF Difference (Glasdegib‐Placebo) (90%CI) [4, 18]: 9.84 (7.66‐12.02) Milliseconds
- QTcF LS Mean [4, 18]: 414.75 Milliseconds
- QTcF Difference (Glasdegib‐Placebo) (90%CI) [4, 19]: 11.06 (8.88‐13.24) Milliseconds
- QTcF LS Mean [4, 19]: 415.66 Milliseconds
- QTcF Difference (Glasdegib‐Placebo) (90%CI) [4, 20]: 13.43 (11.25‐15.61) Milliseconds
- QTcF LS Mean [4, 20]: 417.72 Milliseconds
- QTcF Difference (Glasdegib‐Placebo) (90%CI) [4, 21]: 13.41 (11.23‐15.59) Milliseconds
- QTcF LS Mean [4, 21]: 418.60 Milliseconds
- QTcF Difference (Glasdegib‐Placebo) (90%CI) [4, 22]: 10.82 (8.64‐13.00) Milliseconds
- QTcF LS Mean [4, 22]: 413.08 Milliseconds
- QTcF Difference (Glasdegib‐Placebo) (90%CI) [4, 23]: 8.91 (6.73‐11.09) Milliseconds
- QTcF LS Mean [4, 23]: 413.96 Milliseconds
- AUCextrap [5, 24]: 0.6660 ± 0.30%
- CL/F [5, 24]: 10.37 ± 3.58 L/h
- AUCextrap [5, 25]: 0.4113 ± 0.19%
- CL/F [5, 25]: 10.09 ± 3.05 L/h
- Cmax ([5]; 150 mg): 1120 ± 388 ng/mL
- half-life ([5]; 150 mg): 15.8 ± 2.06 h
- Cmax ([5]; 300 mg): 2300 ± 651 ng/mL
- half-life ([5]; 300 mg): 15.5 ± 1.77 h
- dose proportionality of geometric mean AUCinf and Cmax ([5]; single oral doses of 150 and 300 mg): increased proportionally with dose
- Therapeutic Steady‐State Cmax ([6]; 100 mg once daily): Therapeutic Steady‐State Cmax (1137 ng/mL)
- Supratherapeutic Steady‐State Cmax ([6]; 200 mg once daily): Supratherapeutic Steady‐State Cmax (2445 ng/mL)
- QTc experienced by some patients ([7]; multiple dosing at 400 mg and 600 mg once daily): > 500 milliseconds
- maximum tolerated dose ([7]; single-agent, patients with advanced hematologic malignancies): 400 mg once daily

SMILES: COc1c(N2C[C@@H]3CCCN[C@@H]3C2)c(F)cc2c(=O)c(C(=O)O)cn(C3CC3)c12 [Moxifloxacin]
- treatment‐emergent AEs (TEAEs), number [3, 26]: 27
- treatment‐related AEs (TRAEs), number [3, 26]: 23
